HTRA1 inh = HTRA1 (human) protease inhibition | Q92743 | recombinant HTRA1, FP-rhodamine activity-based probe, fluorescence polarization | inhibition, % at 5.96 µM | 340,000 tested, 0.5% active | AID 504803; in the data active = inhibition above about 36%;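 note: 0% = enzyme with DMSO and 100% = wells lacking enzyme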
TCR-CD3 inh = human TCR-CD3 binding inhibition | inhibition, % at 9.4 µM | TAMRA-labeled TCR probe fluorescence, biochemical | 360,000 tested, 0.37% active; in the data active = inhibition above about 19%;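 note: recombinant mutant TCR 2C K166C tagged with TAMRA read by polarization; 0% = receptor in buffer alone and 100% = receptor with positive control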
SIAE primary = inhibitors of human sialic acid acetylesterase SIAE; Q9HAT2; SIAE FP-Rh probe binding, fluorescence polarization; inhibition, % at 9.66 µM; 370,000 tested, 0.69% active; AID 1053197;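 active = inhibition above a cutoff: mean of compounds within the control limits plus 3 SD of those, cut at about 17% in these data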;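 note: 0% = plate median of compound wells and 100% = probe without SIAE protein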
mABHD4 FP = inhibitors of mouse ABHD4. purified mABHD4, FP-Rh probe fluorescence polarization. inhibition, % at 8.92 µM. 370,000 tested, 0.54% active;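 active = inhibition exceeding the mean over every tested compound plus 3 SD, cut at about 30% in these data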;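 note: 0% = plate median of compound wells and 100% = S159A mutant with DMSO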
Target sequence (Q8VD66 whole entry, looked up): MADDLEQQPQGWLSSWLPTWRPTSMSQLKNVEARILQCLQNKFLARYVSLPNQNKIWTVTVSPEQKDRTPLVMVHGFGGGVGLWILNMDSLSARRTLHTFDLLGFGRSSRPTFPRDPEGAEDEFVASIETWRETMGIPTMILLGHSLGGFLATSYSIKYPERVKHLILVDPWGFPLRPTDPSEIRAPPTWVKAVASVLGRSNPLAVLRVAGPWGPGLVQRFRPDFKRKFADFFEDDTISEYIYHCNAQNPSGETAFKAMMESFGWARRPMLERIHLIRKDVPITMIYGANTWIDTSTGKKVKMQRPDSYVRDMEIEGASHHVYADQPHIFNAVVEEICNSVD
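Test system: mABHD4 protein | Buffer or medium: HEPES pH 7.0 buffer, 150 mM NaCl, 0.01% Pluronic F-127 | Probe or stimulus: FP-Rh fluorescent activity-based probe, added after compound pre-incubation | Timing: Pre-incubation 45 min, probe exposure 60 min, at 25 °C | Technique: Fluorescence polarization, excitation 525 nm, emission 598 nm, BODIPY TMR filters | Repeats: Single well per compound (singlicate)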
rCAG binder-1 = binds r(CAG) RNA repeats; AID 651821; r(CAG) RNA repeat, TO-PRO-1 dye displacement fluorescence; inhibition, % at 3 µM; 370,000 tested, 1.3% active;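 active = inhibition above the plate cutoff, the mean of all test compounds on that plate plus 3 SD, cut at about 35% in these data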;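 note: 0% = DMSO alone and 100% = 100 µM mitoxantrone as full dye displacement; higher means more dye released from RNA so lower well fluorescence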
rCAG bind conf = r(CAG) RNA repeat binding, confirmation; AID 652065; 4,300 tested, 70% active; shares compounds with rCAG binder-1; TO-PRO-1 dye displacement fluorescence; inhibition, % at 3 µM;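 active = inhibition above a per-plate cutoff, the mean inhibition of sample wells plus 3 SD, cut at about 35% in these data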;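 note: loss of TO-PRO-1 fluorescence as compound displaces dye from 1x1 AA loop RNA; 0% = DMSO only wells and 100% = 100 µM mitoxantrone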
dCAG dye counter = disrupts DNA CAG TO-PRO-1 complex, flagging rCAG hits. 4,300 tested, 94% active. inhibition, % at 3 µM. shares compounds with rCAG binder-1. AID 652068. d(CAG) DNA oligo TO-PRO-1 dye displacement, fluorescence;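 active = inhibition above its plate's cutoff, the mean test-well inhibition plus 3 SD, cut at about 4.8% in these data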;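 note: 0% = DNA dye mix with DMSO and 100% = 100 µM mitoxantrone; hits displace the dye from DNA and so lower well fluorescence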
DNA CAG DR = counter-screen for rCAG binders: inhibitors of DNA CAG TO-PRO-1 complex; DNA CAG/GTC duplex TO-PRO-1 dye displacement fluorescence; 250 tested, 20% active; shares compounds with rCAG binder-1; AID 686960; IC50, µM; in the data active = IC50 below about 10 µM
dCAG DNA bind = DNA CAG dye complex inhibition, late stage dose response | shares compounds with rCAG binder-1 | 30 tested, 80% active | d(CAG) DNA duplex TO-PRO-1 dye displacement, fluorescence | IC50, µM
rCAG binder-2 = binds r(CAG) RNA repeats in late stage dose response; shares compounds with rCAG binder-1; 30 tested, 100% active; IC50, µM; r(CAG) RNA TO-PRO-1 dye displacement, fluorescence
An asterisk follows results filed as active; i = inactive; / = no result given. In the library only some 2.5% were active in any assay of this set; here they are far more common. Unless noted, the rule behind the calls is not given here.

SMILES | HTRA1 inh | TCR-CD3 inh | SIAE primary | mABHD4 FP | rCAG binder-1 | rCAG bind conf | dCAG dye counter | others
CCOc1cc(/C=C2\SC(=N)N(c3nccs3)C2=O)ccc1OCCN1CCOCC1 | -3 | -7 | -13 | 3 | 38* | 37* | 11*
O=C(/C=C/c1ccco1)Nc1ccc2nn(-c3ccccc3)nc2c1 | -81 | 12 | -28 | -37 | 40* | 19 | 13*
O=C(NC1CC1)c1cc(=O)c2ccccc2o1 | 9 | -2 | 0 | 1 | 1 | / | /
Cc1cc(N2C(=O)C(O)=C(C(=O)c3ccc(C)o3)C2c2cccc(Cl)c2)no1 (centres undefined) | 4 | -13 | -4 | -2 | 27 | / | /
O=C(Cc1ccccn1)Nc1ccccc1 | -2 | 5 | 1 | 1 | 0 | / | /
O=C(Nc1nnc(-c2cccs2)o1)c1cccc(Oc2ccccc2)c1 | 10 | 0 | -7 | -29 | 38* | 53* | 15*
CC(C)S(=O)(=O)C1=NSC2=NC(=O)/C(=C\c3ccc(-c4cccc(C(=O)O)c4)o3)C(=N)N21 | -30 | -8 | -72 | -24 | 72* | 74* | 29* | DNA CAG DR=i;dCAG DNA bind=1.3*;rCAG binder-2=0.33*
O=C(NCc1ccco1)c1sc(=S)n2c1[nH]c(=O)c1ccccc12 | 7 | 4 | -30 | 25 | 62* | 66* | 22*
O=Cc1[nH]c2ccccc2c1N(C(=O)CCl)c1ccccc1 | -3 | -9 | -2 | -15 | 1 | / | /
Cc1ccc(S(=O)(=O)Oc2ccc(/C=N/N=C3/NC(=O)C(CC(=O)O)S3)cc2)cc1[N+](=O)[O-] (centres undefined) | -7 | 18 | -2 | 3 | 41* | 29 | 8.5*
CC(C(=O)Nc1ccc(O)cc1C(=O)O)N1C(=O)/C(=C\c2cccs2)SC1=S (centres undefined) | -18 | 2 | -3 | 12 | 80* | 80* | 41*
Cc1cc(N2C(=O)C(O)=C(C(=O)c3cc4ccccc4o3)C2c2ccc(Cl)cc2)no1 (centres undefined) | -39 | -10 | -10 | -7 | 56* | 75* | 38*
O=C(Nc1ccn(CCCNCC2CCCO2)c(=O)n1)OCc1ccccc1 (centres undefined) | 12 | -1 | 1 | -9 | 2 | / | /
Cc1ccc(-n2ncc3c2CC(C)(C)CC3NC(=O)CCc2ccc(=O)[nH]n2)cc1 (centres undefined) | 2 | -3 | -3 | -3 | -2 | / | /
CC(C)CCNC(=O)C1CCN(S(=O)(=O)c2ccc3c(c2)CC(C)N3C(=O)C2CCC2)CC1 (centres undefined) | 1 | 3 | 4 | -2 | -5 | / | /
COc1cc(OC)c(NC(=O)c2cc(S(=O)(=O)N3CCOCC3)cn2C)cc1Cl | -6 | 11 | 3 | -4 | 4 | / | /
Cc1ccc2oc(-c3cccc(NC(=S)NC(=O)/C=C/c4ccco4)c3)nc2c1 | -57 | -1 | -8 | -19 | 37* | 17 | 9.8*
Cc1ccc(NC(=S)NC(=O)/C=C/c2ccco2)c(O)c1 | 10 | 7 | 8 | 23 | 35* | 38* | 15*
N#Cc1c(-c2ccccc2)cc(-c2cccs2)nc1SCC(=O)O | -30 | 3 | -6 | -5 | 50* | 41* | 17*
CC(=O)c1cccc(-c2ccnc3c2CC(C(=O)NCCc2ccccc2)O3)c1 (centres undefined) | / | 5 | 4 | -8 | -1 | / | /
O=C(C=Cc1ccco1)c1ccc2ccccc2c1 | -32 | -5 | 3 | 7 | 38* | 16 | 10*
COc1ccc(S(=O)(=O)C(C#N)c2nc3ccccc3nc2N2CCCC(C)C2)cc1 (centres undefined) | 3 | -14 | -2 | -2 | 68* | 68* | 35*
Cc1snc(SCC(=O)N/N=C(\N)COc2cccc(C(F)(F)F)c2)c1C#N | -2 | 1 | -5 | 1 | -1 | / | /
O=C(CN1C(=O)S/C(=C\C=C\c2ccccc2)C1=O)Nc1ccccc1C(=O)O | -51 | 2 | -19 | -39 | 77* | 84* | 52*
Cc1ccc(S(=O)(=O)/N=C2/NC(=O)/C(=C/c3ccccc3)S2)cc1 | -46 | 2 | -22 | -41 | 84* | 71* | 30* | DNA CAG DR=4.9*
SMILES | HTRA1 inh | TCR-CD3 inh | SIAE primary | mABHD4 FP | rCAG binder-1 | rCAG bind conf | dCAG dye counter | others
CCCn1nc(C(=O)Nc2ccc(S(=O)(=O)Nc3nccs3)cc2)c2ccccc2c1=O | -20 | 9 | -6 | -18 | 65* | 56* | 23*
O=C1Nc2cc(C(=O)NCCN3CCCCCC3)ccc2S/C1=C\c1ccccc1 | -70 | 1 | -20 | 8 | 14 | / | /
COc1cccc(/C=C2/SC(=O)N(CC(=O)N3CCc4ccccc4C3)C2=O)c1OCC(=O)O | -5 | -1 | -4 | -1 | 37* | 36* | 9.7*
Nc1ccc2c(c1)CC(=O)c1ccccc1S2 | 1 | 5 | 2 | 2 | 2 | / | /
Cc1[nH]c2ccccc2c1C(=O)CN1CCSCC1 | -1 | -2 | 3 | -1 | -1 | / | /
CS(=O)(=O)Nc1ccc(C(=O)N2CCc3ccccc3C2)cc1 | 2 | -6 | -11 | 3 | 0 | / | /
CC(C)Oc1ccc(F)cc1-c1cc(C(=O)NCc2cc(C(F)(F)F)cc(C(F)(F)F)c2)[nH]n1 | / | 2 | -50 | 0 | -1 | / | /
CCCCN1CC(C(=O)NCc2ccc(C)cc2)CC1=O (centres undefined) | 0 | -6 | 0 | -6 | 46* | 0 | -1
CS(=O)(=O)C1=NSC2=NC(=O)/C(=C\c3cccn3-c3ccccc3Cl)C(=N)N21 | -39 | -4 | -39 | -42 | 83* | 77* | 39*
Cc1ccccc1OCC(=O)NNC(=O)CCc1ccccc1 | 3 | -1 | 12 | -11 | 3 | / | /
CCc1nnc(NS(=O)(=O)c2ccc(NC(=O)COc3ccc(Cl)c(C)c3)cc2)s1 | -41 | -3 | -4 | -33 | 78* | 70* | 32* | DNA CAG DR=i;dCAG DNA bind=3.5*;rCAG binder-2=1.3*
COc1cc(/C=C2\SC(=S)N(C(C(=O)O)c3ccccc3)C2=O)cc(OC)c1OC (centres undefined) | -10 | -5 | -7 | -3 | 56* | 64* | 24*

Screening data as filed in PubChem.
